ChEMBL document CHEMBL3351980, “Michael acceptor approach to the design of new salvinorin A-based high affinity ligands for the kappa-opioid receptor” (Eur J Med Chem, 2014)

How the values were obtained:
[1] = species on record: Homo sapiens; test: Selectivity ratio of Ki for mu opioid receptor (unknown origin) to ratio of Ki for kappa opioid receptor (unknown origin)
[2] = species on record: Homo sapiens; test: Selectivity ratio of Ki for delta opioid receptor (unknown origin) to ratio of Ki for kappa opioid receptor (unknown origin)
[3] = biological target: Mu-type opioid receptor (Homo sapiens, UniProt P35372); test: Displacement of [3H]DAMGO from mu opioid receptor (unknown origin) expressed in HEK293T cells after 1.5 hrs by radioligand binding assay; assay type: cell-based, HEK-293T
Mu-type opioid receptor, sequence (P35372 whole entry): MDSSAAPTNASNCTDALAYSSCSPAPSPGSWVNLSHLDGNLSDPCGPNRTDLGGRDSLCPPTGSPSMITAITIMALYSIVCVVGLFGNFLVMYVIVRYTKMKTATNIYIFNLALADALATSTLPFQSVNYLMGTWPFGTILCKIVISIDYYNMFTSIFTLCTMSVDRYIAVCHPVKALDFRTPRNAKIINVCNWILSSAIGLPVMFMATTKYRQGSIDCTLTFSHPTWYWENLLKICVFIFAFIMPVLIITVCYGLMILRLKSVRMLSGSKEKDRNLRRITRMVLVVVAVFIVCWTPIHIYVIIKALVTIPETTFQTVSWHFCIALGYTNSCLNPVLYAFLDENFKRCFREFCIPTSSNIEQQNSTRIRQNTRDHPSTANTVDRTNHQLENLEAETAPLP

[4] = biological target: Delta-type opioid receptor (Homo sapiens, UniProt P41143); test: Displacement of [3H]DADLE from delta opioid receptor (unknown origin) expressed in HEK293T cells after 1.5 hrs by radioligand binding assay; assay type: cell-based, HEK-293T
Delta-type opioid receptor, sequence (P41143 whole entry): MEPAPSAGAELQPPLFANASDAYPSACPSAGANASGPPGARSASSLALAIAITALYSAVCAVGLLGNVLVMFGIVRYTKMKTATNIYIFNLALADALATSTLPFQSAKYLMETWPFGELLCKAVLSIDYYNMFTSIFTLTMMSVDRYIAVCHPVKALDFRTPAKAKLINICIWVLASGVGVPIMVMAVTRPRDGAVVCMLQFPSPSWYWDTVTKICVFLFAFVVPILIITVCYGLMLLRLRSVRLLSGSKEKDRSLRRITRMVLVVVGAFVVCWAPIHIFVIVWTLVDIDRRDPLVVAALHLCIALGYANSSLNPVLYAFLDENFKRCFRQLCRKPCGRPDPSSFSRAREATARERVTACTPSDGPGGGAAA

[5] = biological target: T1, Kappa-type opioid receptor (Homo sapiens, UniProt P41145); test: Inhibition of human kappa opioid receptor expressed in HEK293T cells assessed as inhibition of cAMP production after 30 mins; assay type: functional, cell-based, HEK-293T
T1 sequence (P41145 whole entry): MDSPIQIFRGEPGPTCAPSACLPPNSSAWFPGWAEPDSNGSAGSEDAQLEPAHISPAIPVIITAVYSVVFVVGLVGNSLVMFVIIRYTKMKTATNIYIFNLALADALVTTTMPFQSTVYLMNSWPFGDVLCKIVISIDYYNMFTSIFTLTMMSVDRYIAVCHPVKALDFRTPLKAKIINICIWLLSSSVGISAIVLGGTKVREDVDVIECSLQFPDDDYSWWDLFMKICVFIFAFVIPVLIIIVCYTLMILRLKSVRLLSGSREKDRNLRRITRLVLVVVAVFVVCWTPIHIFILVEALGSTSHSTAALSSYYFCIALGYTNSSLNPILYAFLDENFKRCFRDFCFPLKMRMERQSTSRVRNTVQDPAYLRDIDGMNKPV

[6] = biological target: T1, Kappa-type opioid receptor; test: Displacement of [3H]U69593 from kappa opioid receptor (unknown origin) expressed in HEK293T cells after 1.5 hrs by radioligand binding assay; assay type: cell-based, HEK-293T
In short: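 HEK293T cells stably expressing KOR were hypotonically lysed in 50 mM Tris-HCl, 10 mM MgCl2, 0.1 mM EDTA, pH 7.4, and membranes were pelleted. Samples were filtered onto PEI-soaked GF/A filters and scintillation counted. Ki came from a one-site competition fit.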

**Q.** Which results are given for `COC(=O)[C@@H]1C[C@H](OC(=O)/C=C/c2ccc(C(F)(F)F)cc2)C(=O)[C@H]2[C@@]1(C)CC[C@H]1C(=O)O[C@H](c3ccoc3)C[C@]21C`?
**A.** Ratio Ki [1]: 1; Ratio Ki [2]: 1; Ki [3]: > 10 µM; Ki [4]: > 10 µM; EC50 [5]: 0.642 µM; Ki [6]: > 10 µM

**Q.** How did the Ratio Ki [1] turn out when `C=CC(=O)O[C@H]1C[C@@H](C(=O)OC)[C@]2(C)CC[C@H]3C(=O)O[C@H](c4ccoc4)C[C@]3(C)[C@H]2C1=O` was run?
**A.** 54

**Q.** What about the Ki [3] of the same molecule?
**A.** 0.979 µM

**Q.** What about the Ki [4] of the same molecule?
**A.** > 10 µM

**Q.** What about the EC50 [5] of the same molecule?
**A.** 0.137 µM

**Q.** What about the Ki [6] of the same molecule?
**A.** 0.0181 µM

**Q.** `COC(=O)[C@@H]1C[C@H](OC(=O)/C=C/c2cc(OC)c(OC)c(OC)c2)C(=O)[C@H]2[C@@]1(C)CC[C@H]1C(=O)O[C@H](c3ccoc3)C[C@]21C` was tested. Which Ki [3] did it give?
**A.** > 10 µM

**Q.** What about the Ki [4] of the same molecule?
**A.** > 10 µM

**Q.** What about the EC50 [5] of the same molecule?
**A.** 1.8 µM

**Q.** What about the Ki [6] of the same molecule?
**A.** > 10 µM

**Q.** Which Ratio Ki [1] does the source give for `C/C=C/C(=O)O[C@H]1C[C@@H](C(=O)OC)[C@]2(C)CC[C@H]3C(=O)O[C@H](c4ccoc4)C[C@]3(C)[C@H]2C1=O` here?
**A.** 21

**Q.** What about the Ki [3] of the same molecule?
**A.** 0.54 µM

**Q.** And the Ki [4]?
**A.** > 10 µM

**Q.** And the EC50 [5]?
**A.** 0.011 µM

**Q.** What about the Ki [6] of the same molecule?
**A.** 0.0253 µM

**Q.** Which Ratio Ki [2] does the source give for `C=C(C)C(=O)O[C@H]1C[C@@H](C(=O)OC)[C@]2(C)CC[C@H]3C(=O)O[C@H](c4ccoc4)C[C@]3(C)[C@H]2C1=O` here?
**A.** 221

**Q.** What about the Ki [3] of the same molecule?
**A.** > 10 µM

**Q.** And the Ki [4]?
**A.** 7.82 µM

**Q.** And the Ki [6]?
**A.** 0.034 µM

**Q.** With `COC(=O)[C@@H]1C[C@H](OC(=O)/C=C/c2ccccc2[N+](=O)[O-])C(=O)[C@H]2[C@@]1(C)CC[C@H]1C(=O)O[C@H](c3ccoc3)C[C@]21C` as the molecule, how does the Ki [3] read?
**A.** > 10 µM

**Q.** What about the Ki [4] of the same molecule?
**A.** > 10 µM

**Q.** What about the EC50 [5] of the same molecule?
**A.** 0.033 µM

**Q.** What about the Ki [6] of the same molecule?
**A.** 0.148 µM

**Q.** Which Ki [3] does the source give for `COC(=O)[C@@H]1C[C@H](OC(=O)/C=C/c2ccc(OC)cc2OC)C(=O)[C@H]2[C@@]1(C)CC[C@H]1C(=O)O[C@H](c3ccoc3)C[C@]21C` here?
**A.** > 10 µM

**Q.** What about the Ki [4] of the same molecule?
**A.** > 10 µM

**Q.** And the EC50 [5]?
**A.** 0.027 µM

**Q.** And the Ki [6]?
**A.** 0.162 µM

**Q.** Which results are given for `COC(=O)[C@@H]1C[C@H](OC(=O)/C=C/c2cc(OC)ccc2OC)C(=O)[C@H]2[C@@]1(C)CC[C@H]1C(=O)O[C@H](c3ccoc3)C[C@]21C`?
**A.** Ki [3]: > 10 µM; Ki [4]: > 10 µM; EC50 [5]: 0.038 µM; Ki [6]: 0.581 µM

**Q.** `COC(=O)[C@@H]1C[C@H](OC(=O)C=C(C)C)C(=O)[C@H]2[C@@]1(C)CC[C@H]1C(=O)O[C@H](c3ccoc3)C[C@]21C` was tested. Which Ratio Ki [1] did it give?
**A.** 0.73

**Q.** And the Ratio Ki [2]?
**A.** 6.8

**Q.** What about the Ki [3] of the same molecule?
**A.** 0.284 µM

**Q.** And the Ki [4]?
**A.** 2.63 µM

**Q.** And the EC50 [5]?
**A.** 0.698 µM

**Q.** And the Ki [6]?
**A.** 0.385 µM

**Q.** Which results are given for `C=CC(C)C(=O)O[C@H]1C[C@@H](C(=O)OC)[C@]2(C)CC[C@H]3C(=O)O[C@H](c4ccoc4)C[C@]3(C)[C@H]2C1=O` (some centres undefined)?
**A.** Ratio Ki [1]: 15; Ratio Ki [2]: 105; Ki [3]: 0.439 µM; Ki [4]: 3.03 µM; EC50 [5]: 0.037 µM; Ki [6]: 0.0288 µM

**Q.** Which results are given for `COC(=O)[C@@H]1C[C@H](OC(=O)/C=C/c2ccc([N+](=O)[O-])cc2)C(=O)[C@H]2[C@@]1(C)CC[C@H]1C(=O)O[C@H](c3ccoc3)C[C@]21C`?
**A.** Ki [3]: > 10 µM; Ki [4]: > 10 µM; EC50 [5]: 0.032 µM; Ki [6]: 0.281 µM

**Q.** `COC(=O)[C@@H]1C[C@H](OC(=O)/C=C/c2ccc3c(c2)OCO3)C(=O)[C@H]2[C@@]1(C)CC[C@H]1C(=O)O[C@H](c3ccoc3)C[C@]21C` was tested. Which Ratio Ki [1] did it give?
**A.** 8.7

**Q.** And the Ki [3]?
**A.** 2.82 µM

**Q.** What about the Ki [4] of the same molecule?
**A.** > 10 µM

**Q.** And the EC50 [5]?
**A.** 0.05 µM

**Q.** What about the Ki [6] of the same molecule?
**A.** 0.323 µM

**Q.** Which results are given for `COC(=O)[C@@H]1C[C@H](OC(=O)/C=C/c2cc(C(F)(F)F)ccc2C(F)(F)F)C(=O)[C@H]2[C@@]1(C)CC[C@H]1C(=O)O[C@H](c3ccoc3)C[C@]21C`?
**A.** Ki [3]: > 10 µM; Ki [4]: 5.87 µM; EC50 [5]: 1.21 µM; Ki [6]: > 10 µM

**Q.** Which Ki [3] does the source give for `COC(=O)[C@@H]1C[C@H](OC(=O)/C=C/c2ccccc2C(F)(F)F)C(=O)[C@H]2[C@@]1(C)CC[C@H]1C(=O)O[C@H](c3ccoc3)C[C@]21C` here?
**A.** > 10 µM

**Q.** What about the Ki [4] of the same molecule?
**A.** > 10 µM

**Q.** And the EC50 [5]?
**A.** 0.02 µM

**Q.** What about the Ki [6] of the same molecule?
**A.** 0.13 µM

**Q.** `COC(=O)[C@@H]1C[C@H](OC(=O)/C=C/c2cccnc2)C(=O)[C@H]2[C@@]1(C)CC[C@H]1C(=O)O[C@H](c3ccoc3)C[C@]21C` was tested. Which Ki [3] did it give?
**A.** 0.334 µM

**Q.** What about the Ki [4] of the same molecule?
**A.** 4.89 µM

**Q.** And the EC50 [5]?
**A.** 1.76 µM

**Q.** What about the Ki [6] of the same molecule?
**A.** > 10 µM

**Q.** What does the source list for `COC(=O)[C@@H]1C[C@H](OC(=O)/C=C/c2ccc(OC)cc2)C(=O)[C@H]2[C@@]1(C)CC[C@H]1C(=O)O[C@H](c3ccoc3)C[C@]21C`?
**A.** Ki [3]: > 10 µM; Ki [4]: > 10 µM; EC50 [5]: 0.021 µM; Ki [6]: 0.135 µM

**Q.** `COC(=O)[C@@H]1C[C@H](OC(=O)/C=C/c2ccsc2)C(=O)[C@H]2[C@@]1(C)CC[C@H]1C(=O)O[C@H](c3ccoc3)C[C@]21C` was tested. Which Ratio Ki [1] did it give?
**A.** 0.06

**Q.** And the Ratio Ki [2]?
**A.** 0.75

**Q.** What about the Ki [3] of the same molecule?
**A.** 0.018 µM

**Q.** What about the Ki [4] of the same molecule?
**A.** 0.228 µM

**Q.** And the EC50 [5]?
**A.** 0.582 µM

**Q.** What about the Ki [6] of the same molecule?
**A.** 0.304 µM

**Q.** Which Ki [4] does the source give for `C=CCC(=O)O[C@H]1C[C@@H](C(=O)OC)[C@]2(C)CC[C@H]3C(=O)O[C@H](c4ccoc4)C[C@]3(C)[C@H]2C1=O` here?
**A.** 3.26 µM

**Q.** With `COC(=O)[C@@H]1C[C@H](OC(=O)/C=C/c2ccccc2OC)C(=O)[C@H]2[C@@]1(C)CC[C@H]1C(=O)O[C@H](c3ccoc3)C[C@]21C` as the molecule, how does the Ki [3] read?
**A.** > 10 µM

**Q.** What about the Ki [4] of the same molecule?
**A.** > 10 µM

**Q.** And the EC50 [5]?
**A.** 0.01 µM

**Q.** What about the Ki [6] of the same molecule?
**A.** 0.0649 µM

**Q.** How did the Ratio Ki [1] turn out when `COC(=O)[C@@H]1C[C@H](OC(=O)/C=C/c2ccccc2)C(=O)[C@H]2[C@@]1(C)CC[C@H]1C(=O)O[C@H](c3ccoc3)C[C@]21C` was run?
**A.** 5.4

**Q.** What about the Ratio Ki [2] of the same molecule?
**A.** 73

**Q.** What about the Ki [3] of the same molecule?
**A.** 0.052 µM

**Q.** And the Ki [4]?
**A.** 0.7 µM

**Q.** What about the EC50 [5] of the same molecule?
**A.** 0.007 µM

**Q.** What about the Ki [6] of the same molecule?
**A.** 0.0096 µM

**Q.** How did the Ki [3] turn out when `C/C=C(\C)C(=O)O[C@H]1C[C@@H](C(=O)OC)[C@]2(C)CC[C@H]3C(=O)O[C@H](c4ccoc4)C[C@]3(C)[C@H]2C1=O` was run?
**A.** > 10 µM

**Q.** What about the Ki [4] of the same molecule?
**A.** > 10 µM

**Q.** And the EC50 [5]?
**A.** 0.477 µM

**Q.** What about the Ki [6] of the same molecule?
**A.** 0.153 µM

**Q.** For `C=C(C)CC(=O)O[C@H]1C[C@@H](C(=O)OC)[C@]2(C)CC[C@H]3C(=O)O[C@H](c4ccoc4)C[C@]3(C)[C@H]2C1=O`, which Ratio Ki [1] is on record?
**A.** 60

**Q.** And the Ki [3]?
**A.** 0.362 µM

**Q.** What about the Ki [4] of the same molecule?
**A.** > 10 µM

**Q.** And the EC50 [5]?
**A.** 0.025 µM

**Q.** What about the Ki [6] of the same molecule?
**A.** 0.006 µM
